# Key:
# [1] = system: Pitx2; experiment: Endogenous Pitx2 transcript level in transfected C2C12 cells; assay type: cell-based, mouse; settings: C2C12 cells 2 days following transfection
# [2] = system: H3K14ac sites in the C2C12 cell nucleus; experiment: Immunofluorescence co-localization with H3K14ac in C2C12 cell nucleus; assay type: cell-based, mouse; settings: ectopically expressed EGFP-fusion DPF3b; confocal fluorescence imaging
# Procedure, shortened: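 C2C12 myoblasts grown in DMEM with 10% fetal calf serum were transfected with full-length human DPF3b fused to EGFP. H3K14ac was stained with the same anti-H3K14ac antibody used for ChIP and a Texas Red-conjugated secondary. Nuclear overlap of the EGFP and Texas Red signals was imaged on an automated confocal microscope and images were overlaid.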
# [3] = system: H3K14ac at the mouse Pitx2 promoter site; experiment: Re-ChIP; assay type: cell-based; settings: transfected C2C12 cells, qualitative
molecule,measurement,setting,value
"DPF3b: full length human DPF3b cloned into pEGFP-C1 vector, transfected in C2C12 cells (protein, left off: EGFP, end not stated, kept) MATVIHNPLKALGDQFYKEAIEHCRSYNSRLCAERSVRLPFLDSQTGVAQNNCYIWMEKRHRGPGLAPGQLYTYPARCWRKKRRLHPPEDPKLRLLEIKPEVELPLKKDGFTSESTTLEALLRGEGVEKKVDAREEESIQEIQRVLENDENVEEGNEEEDLEEDIPKRKNRTRGRARGSAGGRRRHDAASQEDHDKPYVCDICGKRYKNRPGLSYHYAHTHLASEEGDEAQDQETRSPPNHRNENHRPQKGPDGTVIPNNYCDFCLGGSNMNKKSGRPEELVSCADCGRSGHPTCLQFTLNMTEAVKTYKWQCIECKSCILCGTSENDDQLLFCDDCDRGYHMYCLNPPVAEPPEGSWSCHLCWELLKEKASAFGCQA",enhancement of endogenous Pitx2 transcript,[1],more than 3 fold
same,co-localization with H3K14ac sites in C2C12 cell nucleus,[2],co-localized with H3K14ac sites
same,DPF3b/H3K14ac interaction at Pitx2 promoter,[3],interacts with H3K14ac at the Pitx2 promoter site

# Source: PMC2901902 (Nature, 2010)
